Rows were chosen to be rich in hits. Some 3.1% of all compounds tested hit in one or more screens of this group.
Env fusion inh = HIV envelope-mediated fusion inhibition. AID 651610. hit rate 1.1% among 360,000. inhibition, % at 12.3 µM. HeLa-JRFL Env/CEM21 cell fusion, luciferase;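 active = mean replicate inhibition score of at least 50 and every replicate individually at or above 50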;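 note: 0% = plate neutral controls and 100% = maraviroc near 300 nM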
miR122 inh = inhibitors of miR-122 in Huh7 cells. Huh7 miR-122 Renilla luciferase sensor, 48 h; neutral wells = 0, positive control = 100. activation (reporter increase), % at 12.5 µM. hit rate 0.3% among 340,000;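 active = mean replicate activation score at least 90 and every replicate individually at or above 90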;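 note: higher luciferase means less miR-122 activity so hits act as miR-122 inhibitors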
Cneo AK release = causes C. neoformans cell lysis; lysis activity, % at 15 µM; hit rate 0.2% among 360,000; AID 651654; adenylate kinase release luminescence, 4 h; normalised: neutral wells 0, clomiphene wells 100;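 active = mean lysis activity across replicates of at least 80%, whatever share of replicates individually reach that level; inactive = mean lysis activity below 80%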
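Assay system: log-phase C. neoformans yeast / Quantity: yeast cell density of 5 × 10^6 cells/mL / Medium: fresh YPD growth medium / Compound: single dose / Timing: static 4 h at 37 °C with compound, 1 h detection / Measured by: adenylate kinase release luminescence / Read-out: lysis from increased AK signal / Benchmarks: Clomiphene as positive lysis control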
CFTR F508del cor = CFTR F508del correction in bronchial cells. CFBE cells, YFP halide quenching; stimulated with forskolin plus potentiator P3; % fluorescence drop versus neutral controls. activity (quench increase), % at 7.58 µM. hit rate 0.36% among 350,000. AID 720511;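 active = mean added fluorescence quench of at least 8% versus neutral control, with both replicates also reaching 8%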;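 note: cells transiently co-express mutant CFTR-F508del with the halide-sensitive YFP; corrector assay measuring rescue of mutant channel to the surface after 24 h compound exposure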
INS-1E GSIS act = primary screen for activators of insulin secretion dependent on glucose, INS-1E cells, GLuc reporter luminescence | INS-1E GLuc reporter insulin secretion, 2-3 h | activation, % at 16.6 µM | hit rate 0.61% among 370,000;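 active = lowest replicate activation of at least 40%, so every replicate reaches that level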;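 note: 0% = median of neutral control wells and 100% = median of IBMX positive control wells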
Ecoli rRNA inh = selective bacterial rRNA inhibition in E. coli. hit rate 1.6% among 350,000. E. coli WT GFP vs humanized-ribosome RFP mutants, fluorescence, 24 h; hits give low values; DMSO median 0, no signal -100. GFP signal change (wild-type ribosome), % (no concentration beside the values);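 active = significant combined selectivity score with lowered wild-type GFP, culture density cut under 30%, mutant RFP and density less affected; inactive = any of these conditions unmet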
Numbers without * were called inactive; ? = inconclusive; · = no result shown; [ ] = dose if it differs, or a comment.

SMILES	Env fusion inh	miR122 inh	Cneo AK release	CFTR F508del cor	INS-1E GSIS act	Ecoli rRNA inh
C[C@H]1CCCCO[C@@H](CN(C)Cc2ccc(C(F)(F)F)cc2)[C@@H](C)CN([C@@H](C)CO)C(=O)c2cc(NC(=O)Nc3ccc(F)cc3)ccc2O1	87*[16.7 µM]	-4[16.7 µM]	-1	2	1	1
O=C(CN1C(=O)c2ccccc2S1(=O)=O)c1ccc2c(c1)OCCO2	84*	1	2	-1	-10	13
CCOc1nc(NC(=O)NS(=O)(=O)Oc2cccc(Cl)c2)nc(-c2ccccc2)n1	-11	·	·	·	19	·
CCOC(=O)CCCCCC(=O)Nc1ccc2c(c1)CC(=O)N([C@H](C)CO)C[C@H](C)[C@H](CN(C)S(=O)(=O)c1ccc(OC)cc1)O2	96*	0	-2	-2	-19	11
OC[C@@H]1CN(Cc2ccc(-c3ccccc3)cc2)C[C@H](n2cnc3c(NC4CC4)ncnc32)O1	0	-7	2	8.6*	-12	-3
Cc1noc(C)c1S(=O)(=O)Nc1ccc2c(c1)C(=O)N([C@@H](C)CO)C[C@@H](C)[C@H](CN(C)Cc1ccc3c(c1)OCO3)OCCCC[C@H](C)O2	-6[16.7 µM]	33[16.7 µM]	101*	4	-6	0
COc1ccc(N2CCN(C(=O)c3ccc(NS(=O)(=O)c4cccs4)cc3)CC2)cc1	17	11	16	0	-40	-23*
Cc1nnc(SC(=O)N2c3ccccc3Sc3ccccc32)s1	69*	-8	-4	·	·	·
CCOC(=O)c1ccccc1NC(=O)CN(c1ccccc1OC)S(C)(=O)=O	-23	6	-1	·	62*	·
O=C(c1[nH]ncc1-c1cccc(Br)c1)C1CO1 (centres undefined)	0	·	·	11*	0	-9
O=C(CSc1nc2ccccc2c(=O)n1CCCN1CCOCC1)Nc1ccc(F)c(Cl)c1	71*	-4	3	-3	-43	-61
CCS(=O)(=O)N1CCC2(CC1)CN(S(=O)(=O)c1cccc(OC)c1)[C@@H](CO)c1[nH]c3cc(OC)ccc3c12	·	·	·	-2	-11	-6
CC1=C(C(=O)NC2CCCC(C)C2C)C2(CCCCC2)OC1=O (centres undefined)	-7	3	1	-4	11	8
c1csc(-c2nc3nc4ccccc4nc3n2Cc2ccc3c(c2)OCO3)c1	-41	1	-4	·	·	·
O=C(COC(=O)CSc1ccc(Br)cc1)NCc1ccco1	10	-12	-2	1	-9	2
O=C(CSc1nc2ccc([N+](=O)[O-])cc2[nH]1)NC1CCCCCC1	116*	328*	0	·	-27	·
OC[C@@H]1CN(Cc2ccc(F)cc2)C[C@H](n2cnc3c(NCc4ccncc4)ncnc32)O1	-11	-2	1	1	12	7
Cc1cc(N2CCC(C)CC2)c(F)cc1[N+](=O)[O-]	14	-19	0	·	5	·
C[C@H](CO)N1C[C@H](C)[C@H](CN(C)C(=O)NC2CCCCC2)OCCCC[C@H](C)Oc2ccc(NC(=O)Nc3ccccc3)cc2C1=O	-12[16.7 µM]	-8[16.7 µM]	0	-4	-7	1
C[C@H](CO)N1C[C@H](C)[C@@H](CN(C)C(=O)Nc2ccc(C(F)(F)F)cc2)Oc2ccc(N(C)C)cc2C1=O	·	25[16.7 µM]	-1	1	-23	-5
COc1ccc(Cl)cc1N(CC(=O)N(C)C)S(=O)(=O)c1ccc(C)c([N+](=O)[O-])c1	-21	101*	4	-1	-5	6
O=C(c1c[nH]c2ccccc12)C(Cl)c1ccccc1 (centres undefined)	-154	-9	-3	1	2	-24*
Cc1c(CCOC(=O)CC23CC4CC(CC(C4)C2)C3)sc[n+]1CC(=O)c1ccc(Br)cc1	61*	3	7	·	·	·
Cc1nn(C)c(C)c1/C=N/NC(=O)C(C)(C)Oc1ccc(Cl)cc1	·	-14	0	-4	5	7
Cc1ccc2nc(SCC(=O)Nc3ccc(F)cc3F)[nH]c2c1	-1	8	8	·	-9	·
CC(C)CN(C(=O)COC(=O)C12CC3CC(CC(C3)C1)C2)c1c(N)n(Cc2ccccc2)c(=O)[nH]c1=O	70*	·	0	-3	-13	15
O=C(NCCc1c[nH]c2ccccc12)/C(=C/c1cccnc1)NC(=O)c1cccs1	-1	·	·	0	2	-28*
COc1ccccc1-c1cnc2c(c1)C(=O)N([C@@H](C)CO)C[C@@H](C)[C@H](CN(C)Cc1ccc(C(=O)O)cc1)O2	-2[16.7 µM]	-7[16.7 µM]	0	-2	10	1
Cc1ccccc1CC1(C)C(=O)Nc2ccc(S(=O)(=O)NC3CCCCC3)cc21 (centres undefined)	17	?	0	-3	-45	-52
Cc1ccccc1OC(C)C(=O)Nc1ccc(S(=O)(=O)Nc2nccs2)cc1 (centres undefined)	-3	-14	13	-1	16	-6
